Results published in ChEMBL document CHEMBL1938268, “Synthesis, characterization and in vitro biological evaluation of some novel diarylsulfonylureas as potential cytotoxic and antimicrobial agents” (Bioorg Med Chem Lett, 2012).

Key:
Proteus vulgaris = assay: Antibacterial activity against Proteus vulgaris NCIM 2813 after 24 hrs by agar well diffusion assay; format: functional; settings: NCIM 2813, 24 h
Method in brief: (§1)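 Agar well diffusion per NCCLS; NCIM standard strains. Nutrient agar seeded with 0.1 mL bacterial suspension in sterile 0.85% saline at 10⁵ CFU/mL. Plates in triplicate, 37 0.5 °C, 24 h. MIC taken as lowest concentration giving complete growth inhibition.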

Bacillus pumilus = assay: Antibacterial activity against Bacillus pumilus NCIM 2327 after 24 hrs by agar well diffusion assay; settings: NCIM 2327, 24 h
Bacillus subtilis = assay: Antibacterial activity against Bacillus subtilis NCIM 2063 after 24 hrs by agar well diffusion assay; format: functional; settings: NCIM 2063, 24 h; method in brief: as §1
Micrococcus luteus = assay: Antibacterial activity against Micrococcus luteus NCIM 2155 after 24 hrs by agar well diffusion assay; format: functional; settings: NCIM 2155, 24 h; method in brief: as §1
Penicillium chrysogenum = assay: Antifungal activity against Penicillium chrysogenum NCIM 738 after 48 hrs by agar well diffusion assay; format: functional; settings: NCIM 738, 48 h
Method in brief: (§2)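 Fungal spore suspensions in sterile distilled water set to final 10⁶ CFU/mL; 0.1 mL spread on Potato-Dextrose-Agar. NCCLS agar well diffusion with NCIM standard strains: 6 mm wells given 0.1 mL compound diluted in 1% DMSO, final 16 to 512 µg/mL. Triplicate plates held 48 h at 28 0.2 °C. MIC is lowest concentration fully inhibiting growth.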

Candida albicans = assay: Antifungal activity against Candida albicans NCIM 3102 after 48 hrs by agar well diffusion assay; format: functional; settings: NCIM 3102, 48 h; method in brief: as §2
Klebsiella pneumoniae = assay: Antibacterial activity against Klebsiella pneumoniae NCIM 5082 after 24 hrs by agar well diffusion assay; format: functional; settings: NCIM 5082, 24 h; method in brief: as §1
[1] = Toxicity against Brine shrimp nauplii after 24 hrs; format: organism-based; settings: artemia salina, in vivo; read-out: ED50
Method in brief: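 Artemia salina nauplii hatched 38 h in sterile brine (sea salt 38 g/L, pH 8.5) under aeration; 10 nauplii per vial exposed to graded compound concentrations in 5 mL final volume, 37 °C, 24 h under incandescent light. Survivors counted; percent lethality versus vehicle-treated controls; ED50 from probit analysis; podophyllotoxin positive control.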

Aspergillus niger = assay: Antifungal activity against Aspergillus niger NCIM 548 after 48 hrs by agar well diffusion assay; format: functional; settings: NCIM 548, 48 h; method in brief: as §2
Escherichia coli = assay: Antibacterial activity against Escherichia coli NCIM 2065 after 24 hrs by agar well diffusion assay; format: functional; settings: NCIM 2065, 24 h; method in brief: as §1
Aspergillus oryzae = assay: Antifungal activity against Aspergillus oryzae NCIM 643 after 48 hrs by agar well diffusion assay; format: functional; settings: NCIM 643, 48 h; method in brief: as §2
Staphylococcus aureus = assay: Antibacterial activity against Staphylococcus aureus NCIM 2079 after 24 hrs by agar well diffusion assay; format: functional; settings: NCIM 2079, 24 h; method in brief: as §1
Pseudomonas aeruginosa = assay: Antibacterial activity against Pseudomonas aeruginosa NCIM 2036 after 24 hrs by agar well diffusion assay; format: functional; settings: NCIM 2036, 24 h; method in brief: as §1

Cc1ccc(S(=O)(=O)NC(=O)Nc2ccccc2C(=O)/C=C/c2cccc(O)c2)cc1
512 µg/mL: MIC (Proteus vulgaris) | MIC (Bacillus pumilus) | MIC (Bacillus subtilis) | MIC (Micrococcus luteus) | MIC (Penicillium chrysogenum) | MIC (Candida albicans) | MIC (Klebsiella pneumoniae) | MIC (Aspergillus niger) | MIC (Escherichia coli) | MIC (Aspergillus oryzae) | MIC (Staphylococcus aureus) | MIC (Pseudomonas aeruginosa)
39.3 µg/mL: LC50 at 24 h [1]

COc1ccc(/C=C/C(=O)c2ccccc2NC(=O)NS(=O)(=O)c2ccc(C)cc2)cc1OC
32 µg/mL: MIC (Bacillus subtilis) | MIC (Pseudomonas aeruginosa)
128 µg/mL: MIC (Proteus vulgaris) | MIC (Micrococcus luteus) | MIC (Penicillium chrysogenum) | MIC (Candida albicans) | MIC (Klebsiella pneumoniae) | MIC (Aspergillus niger) | MIC (Aspergillus oryzae)
12.9 µg/mL: LC50 at 24 h [1]
64 µg/mL: MIC (Bacillus pumilus) | MIC (Escherichia coli) | MIC (Staphylococcus aureus)

CC(=O)N1CCN(c2ccc(OCC3COC(Cn4ccnc4)(c4ccc(Cl)cc4Cl)O3)cc2)CC1 (configuration not stated) [KETOCONAZOLE]
16 µg/mL: MIC (Penicillium chrysogenum) | MIC (Candida albicans) | MIC (Aspergillus niger) | MIC (Aspergillus oryzae)

Cc1ccc(S(=O)(=O)NC(=O)Nc2ccccc2C(=O)/C=C/c2ccc(Cl)cc2Cl)cc1
16 µg/mL: MIC (Bacillus subtilis) | MIC (Pseudomonas aeruginosa)
8.34 µg/mL: LC50 at 24 h [1]
32 µg/mL: MIC (Bacillus pumilus) | MIC (Escherichia coli) | MIC (Staphylococcus aureus)
64 µg/mL: MIC (Proteus vulgaris) | MIC (Micrococcus luteus) | MIC (Penicillium chrysogenum) | MIC (Candida albicans) | MIC (Klebsiella pneumoniae) | MIC (Aspergillus niger) | MIC (Aspergillus oryzae)

Cc1ccc(S(=O)(=O)NC(=O)Nc2ccccc2C(=O)/C=C/c2ccc(O)cc2)cc1
128 µg/mL: MIC (Proteus vulgaris) | MIC (Bacillus pumilus) | MIC (Micrococcus luteus) | MIC (Penicillium chrysogenum) | MIC (Candida albicans) | MIC (Klebsiella pneumoniae) | MIC (Aspergillus niger) | MIC (Escherichia coli) | MIC (Aspergillus oryzae)
256 µg/mL: MIC (Bacillus subtilis) | MIC (Staphylococcus aureus) | MIC (Pseudomonas aeruginosa)
24.3 µg/mL: LC50 at 24 h [1]

Cc1ccc(S(=O)(=O)NC(=O)Nc2ccccc2C(=O)/C=C/c2ccc[nH]2)cc1
128 µg/mL: MIC (Bacillus pumilus) | MIC (Escherichia coli) | MIC (Staphylococcus aureus)
32.1 µg/mL: LC50 at 24 h [1]
256 µg/mL: MIC (Proteus vulgaris) | MIC (Bacillus subtilis) | MIC (Micrococcus luteus) | MIC (Penicillium chrysogenum) | MIC (Candida albicans) | MIC (Klebsiella pneumoniae) | MIC (Aspergillus niger) | MIC (Aspergillus oryzae) | MIC (Pseudomonas aeruginosa)

COc1ccc(/C=C/C(=O)c2ccccc2NC(=O)NS(=O)(=O)c2ccc(C)cc2)c(OC)c1
32 µg/mL: MIC (Bacillus pumilus) | MIC (Bacillus subtilis) | MIC (Escherichia coli) | MIC (Staphylococcus aureus) | MIC (Pseudomonas aeruginosa)
128 µg/mL: MIC (Proteus vulgaris) | MIC (Micrococcus luteus) | MIC (Penicillium chrysogenum) | MIC (Candida albicans) | MIC (Klebsiella pneumoniae) | MIC (Aspergillus niger) | MIC (Aspergillus oryzae)
16 µg/mL: LC50 at 24 h [1]

C=CCOc1ccc(/C=C/C(=O)c2ccccc2NC(=O)NS(=O)(=O)c2ccc(C)cc2)cc1
6.11 µg/mL: LC50 at 24 h [1]
32 µg/mL: MIC (Bacillus subtilis) | MIC (Micrococcus luteus) | MIC (Escherichia coli)
16 µg/mL: MIC (Proteus vulgaris) | MIC (Bacillus pumilus) | MIC (Penicillium chrysogenum) | MIC (Candida albicans) | MIC (Klebsiella pneumoniae) | MIC (Aspergillus niger) | MIC (Aspergillus oryzae) | MIC (Staphylococcus aureus) | MIC (Pseudomonas aeruginosa)

Cc1ccc(S(=O)(=O)NC(=O)Nc2ccccc2C(=O)/C=C/c2ccccc2Cl)cc1
64 µg/mL: MIC (Bacillus pumilus) | MIC (Bacillus subtilis) | MIC (Escherichia coli) | MIC (Staphylococcus aureus) | MIC (Pseudomonas aeruginosa)
12.8 µg/mL: LC50 at 24 h [1]
128 µg/mL: MIC (Proteus vulgaris) | MIC (Micrococcus luteus) | MIC (Penicillium chrysogenum) | MIC (Candida albicans) | MIC (Klebsiella pneumoniae) | MIC (Aspergillus niger) | MIC (Aspergillus oryzae)

COc1cc([C@@H]2c3cc4c(cc3[C@H](O)[C@H]3COC(=O)[C@H]23)OCO4)cc(OC)c1OC [PODOFILOX]
3.61 µg/mL: LC50 at 24 h [1]

Cc1ccc(S(=O)(=O)NC(=O)Nc2ccccc2C(=O)/C=C/c2ccccc2[N+](=O)[O-])cc1
16 µg/mL: MIC (Bacillus pumilus) | MIC (Bacillus subtilis) | MIC (Penicillium chrysogenum) | MIC (Candida albicans) | MIC (Aspergillus niger) | MIC (Aspergillus oryzae) | MIC (Staphylococcus aureus) | MIC (Pseudomonas aeruginosa)
32 µg/mL: MIC (Proteus vulgaris) | MIC (Micrococcus luteus) | MIC (Klebsiella pneumoniae) | MIC (Escherichia coli)
40.1 µg/mL: LC50 at 24 h [1]
